T cell modulator: T cell immune modulation candidate | 2C CD8+ T cell-vesicle binding, flow cytometry; stronger effect = lower value | response (vesicle binding), % at 7 µM | 330,000 tested, 0.068% active | AID 2052;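 active means response, share of CD8 T cells binding vesicles, and their 90th percentile fluorescence all below set limits, cut at about 80% in these data, passing the limit was not always enough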;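 further: values below 100% mean blocked vesicle binding to the CD8+ T cells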
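material = purified 2C TCR transgenic mouse naive CD8+ T cells | controls = Unloaded micro-vesicles (low), QL9 vesicles with 0.7% DMSO (high) | detection = cytometric PE anti-B7-1 and Alexa647 anti-CD8 signals after 1% paraformaldehyde fixation | incubation = binding step 1.5 h, 37 °C, antibody labelling 20 min, ice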
ALR H2O2 inh: human ALR oxidase inhibition via reduced H2O2. P55789. purified ALR, DTT oxidation, H2O2 HRP-luminol luminescence. inhibition, % (no concentration beside the values). 290,000 tested, 3.8% active. AID 485317;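 active means mean replicate inhibition above about 79%, with every replicate also reaching it, limit read from the data; inconclusive means only one of the two criteria met; inactive means mean below limit and not every replicate reaching it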
Target sequence (P55789 whole entry, looked up): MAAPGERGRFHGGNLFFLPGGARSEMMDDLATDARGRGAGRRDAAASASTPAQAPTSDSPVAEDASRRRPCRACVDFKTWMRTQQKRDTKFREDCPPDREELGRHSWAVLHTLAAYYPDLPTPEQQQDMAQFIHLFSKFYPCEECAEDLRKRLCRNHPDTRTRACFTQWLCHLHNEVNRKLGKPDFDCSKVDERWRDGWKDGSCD
N-glyco inh: N-linked glycosylation inhibition | D54 ERlucT glycosylation luciferase reporter, 24 h; percent of 100 nM tunicamycin response | reporter increase, % at 12.5 µM | 360,000 tested, 0.23% active | AID 588692;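 active means mean luciferase reporter signal, scaled so untreated is 0 and the glycosylation-blocking control 100, at or above a set limit in every replicate; inconclusive means mean reaches the limit but not every replicate does; inactive means mean below the limit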;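 further: luciferase carries N-glycosylation sites so blocking glycosylation raises the light; 0% = median of neutral control wells and 100% = median of 100 nM tunicamycin wells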
Starred values were filed as active, the others as inactive; ? = inconclusive; . = no result given. The full list was thinned out, with hits kept by preference.

SMILES | T cell modulator | ALR H2O2 inh | N-glyco inh
COc1cc(C2C(C#N)=C(N)N(c3ccc(F)cc3)C3=C2S(=O)(=O)CC3)ccc1O (stereo not drawn) | 321.1 | 88.4* | 1.5
Cn1c(SCC(=O)c2ccc(O)c(O)c2)nnc1-c1cccs1 | 148.5 | 99.0* | -2.0
Cc1cc(O)ccc1N=Cc1c(C(F)(F)F)[nH][nH]c1=O | 186.8 | 99.0* | 1.6
N#CC1=C(N)SC(N)=C(C#N)C1c1ccc([N+](=O)[O-])cc1 | 914.0 | 97.8* | 0.8
COC(=O)C1=C(C(=O)OC)[C@@H]2N(Cc3ccccc3)c3ccccc3[C@@]23C[C@@H](CO)N(C(=O)NC2CCCC2)C3=N1 | 634.5 | 1.1 | 0.8
O=[N+]([O-])c1cccc(C=Nc2cccc3ccccc23)c1O | 244.1 | 11.0 | 6.3
O=C(N/N=C/C=C/c1ccccc1[N+](=O)[O-])c1cccs1 | 191.5 | . | -1.2
COc1cc(/C=C2\SC(=S)N(NC(=O)c3ccccc3OC)C2=O)ccc1O | 175.1 | 1.1 | 0.2
Cc1ccc(Nc2nc(/N=C/N(C)C)n[nH]2)cc1C | 125.1 | 97.6* | 0.5
CC1(C(=O)NS(=O)(=O)C2CC2)CCCN(C(=O)c2ccco2)C1 (stereo not drawn) | . | . | -0.3
Nc1cc(C(Cl)=C(Cl)Cl)c(S(N)(=O)=O)cc1S(N)(=O)=O | 947.1 | 1.3 | 0.4
CCc1cc(CNC(=O)c2ccc(OC3CCN(C(C)=O)CC3)c(OC)c2)on1 | 247.5 | -3.6 | 0.8
COc1ccc(NC(=O)CSc2nnc(Cc3ccccc3)c(=O)n2N)c(OC)c1 | 363.5 | 0.0 | -0.1
COc1ccccc1NC(=S)NCc1ccc(F)cc1 | 543.3 | -24.2 | 1.1
CC(=O)N1c2ccccc2Sc2ccccc21 | 205.2 | -3.3 | 2.1
CCOc1ccc(NC(=O)CN(C)C(=O)c2sccc2-c2ccccc2)cc1OCC | . | . | 2.0
N#Cc1ccccc1NC(=O)COC(=O)CN1C(=O)C2CCCCC2C1=O (stereo not drawn) | 261.9 | -4.5 | 1.9
CCN(CC)S(=O)(=O)c1cccc(NC(=O)CSc2nnc(N)s2)c1 | 372.6 | 98.9* | 0.2
COc1cc(/C=N/n2c(-c3ccccc3)n[nH]c2=S)cc(OC)c1O | 121.6 | 36.3 | -0.4
CC(C)(C)c1ccc(C(=O)N2CCC2(C)C(=O)Nc2cccc(C#N)c2)cc1 (stereo not drawn) | . | . | -1.5
COC(=O)c1c(N)sc2c1CC(C)(C)OC2 | 489.0 | 98.1* | 1.8
O=C(NCc1ccco1)c1ccc(C(=O)NCc2ccco2)cc1 | . | . | -3.1
COc1ccc(C(=O)NC(=S)NNC(=O)c2ccco2)cc1 | 232.3 | 99.7* | 0.8
O=C(CNC(=O)c1ccc(Br)o1)NCc1ccc(F)cc1 | 351.0 | 2.1 | .
Cc1cccc(NC(=O)CCOc2ccccc2)c1 | 343.8 | 98.0* | -1.4
SMILES | T cell modulator | ALR H2O2 inh | N-glyco inh
CC(c1nc2scc(-c3ccccc3)c2c(=O)[nH]1)N1CCN(CC(=O)NC2CC2)CC1 (stereo not drawn) | . | . | -2.6
CCC(=O)Oc1ccc(C/C(=N\O)c2ccc(O)cc2O)o1 | 236.8 | 97.9* | 4.0
N#Cc1nc(-c2ccccc2F)oc1NCCc1ccccn1 | 189.1 | 4.0 | 0.3
COc1cc(OC)c(OC)cc1/C=N/N(C)c1ccccc1 | 297.5 | . | -1.8
CNC(=O)CSc1nc2nn(-c3ccccc3)c(=O)c-2c2n1CCCCC2 | 420.3 | -4.7 | 20.0
Cc1cc(C)c2nc(-c3ccccn3)cc(C(=O)NCc3cc(C)n(C)n3)c2c1 | 179.4 | -4.6 | 6.0
CC(C)c1ccc(CC(C)C2C3=C(CCCC3=O)OC3=C2C(=O)CCC3)cc1 (stereo not drawn) | 215.8 | -21.0 | -8.8
COc1cc(CCC(=O)Nc2ncc(C)s2)cc(OC)c1OC | 197.9 | -2.6 | 3.5
Cc1ccc2nc(-c3ccccc3N)[nH]c2c1 | 294.4 | 51.7 | -14.7
CCN(CC)Cc1cc2[nH]c3c4ccc(Cl)cc4ncc3c2cc1OC | . | . | -2.7
O=C(CSC1=NCCN1)Nc1ccccc1[N+](=O)[O-] | 380.6 | 99.5* | 1.2
CC(=O)N1CCN=C1SCc1ccccc1Cl | 557.4 | 100.8* | 0.3
CC1=NN(c2ccccc2)C(=O)C1c1ccccc1 (stereo not drawn) | 458.0 | 93.6* | 2.8
Cc1cc(NCCCOC(C)C)n2c(nc3ccccc32)c1C#N | 192.2 | -16.8 | -0.6
c1cncc(-c2csc(-c3cccnc3)n2)c1 | 496.4 | -2.5 | 0.1
CCCC(=O)Nc1ccc(NC(=O)CCc2ccccc2)cn1 | 406.5 | -7.5 | -2.3
COc1cccc(OC)c1-c1nn2c(-c3ccco3)nnc2s1 | 269.0 | -4.4 | 1.0
CSc1ccc(C(=O)/C=C/c2ccc(N)cc2)cc1 | 203.0 | 96.7* | -10.2
CCOC(=O)/C(=C/c1c(C)n(C)c2ccc([N+](=O)[O-])cc12)C(C)=O | 388.2 | 1.4 | 44.3*
COc1cc(CNC[C@H]2O[C@@H](n3ccc(N)nc3=O)[C@H](O)[C@@H]2O)ccc1OCc1cccc(Cl)c1 | . | . | 2.4
O=[N+]([O-])c1ccccc1/C=N/n1c(C2CCCCC2)n[nH]c1=S | 236.7 | 96.6* | 3.9
O=C(CN(C(=O)CCC(=O)Nc1nccs1)c1cccc(C(F)(F)F)c1)NCC1CCCO1 (stereo not drawn) | 315.4 | . | 1.7
Cc1ccc(Nc2c(-c3ccco3)nc3ccccn23)cc1 | 250.0 | 99.1* | -1.3
O=C(OCC(=O)N1CCN(c2ccccc2)CC1)c1ccc2ccccc2n1 | 199.4 | 97.4* | 3.0
COC(OC)c1ccnc(-c2ccc(OC(=O)c3cccs3)cc2)n1 | 186.6 | -5.9 | 0.2
SMILES | T cell modulator | ALR H2O2 inh | N-glyco inh
COc1cc(/C=C2\SC(=Nc3ccccc3)NC2=O)cc(Cl)c1O | 520.2 | 56.0 | 4.5
CCn1c(=O)n(CC)c2cc(N3CCCC3)c(NC(=O)c3ccc(C)c([N+](=O)[O-])c3)cc21 | 277.0 | 65.0 | 5.7
Cc1ccc(-c2ccc(CCC(=O)O)n2-c2ccc(O)cc2)cc1 | 436.7 | 87.2* | 2.9
Cc1cc(SCC(=O)c2cccs2)nc2ccccc12 | 232.3 | 7.4 | -2.5
Cn1c(CNC(=O)c2ccco2)nnc1SCC(=O)Nc1c(F)cc(F)cc1Br | 212.9 | -1.0 | 0.6
NS(=O)(=O)c1ccc(N=Nc2c[nH]c(=O)c(O)c2)cc1 | 60.5 | 89.5* | -2.8
CC(C)(C)NC(=O)Nc1ccc(Br)cc1 | 308.1 | 1.1 | -0.3
CC1CCN(C(=O)CSc2nncn2C)CC1 | 229.0 | -5.6 | 0.9
O=C(N/C(=C/c1ccccc1Cl)C(=O)N1CCCC1)c1ccccc1 | 287.9 | 1.4 | 0.9
CC1=NN(Cc2ccccc2)C(=O)C1C(c1ccccc1)C(C#N)C#N (stereo not drawn) | 984.3 | 97.9* | .
S=c1[nH]nc(COc2ccccc2)n1/N=C/c1ccc(Cl)c(Cl)c1 | 334.3 | . | 1.7
COc1ccc(/C=C/C(=O)NC(=S)NNC(=O)c2cc(OC)c(OC)c(OC)c2)cc1OC | 136.8 | 56.9 | -2.2
O=C(C=Cc1ccccc1)c1ccc([N+](=O)[O-])cc1 | . | . | 3.7
O=C(Nc1ncccc1O)c1ccc(NS(=O)(=O)c2ccc3[nH]c(=O)[nH]c3c2)cc1 | . | . | 18.0
O=C1NC[C@@H](Cc2cccc3ccccc23)N(CCC23CC4CC(CC(C4)C2)C3)C1=O | 419.8 | 4.1 | 2.3

Assay outcomes: PubChem BioAssay, several laboratories
